In ChEMBL document CHEMBL1944514, “Fluorescence detection of single nucleotide polymorphisms using nucleic acid probe containing tricyclic base-linked acyclonucleoside” (Bioorg Med Chem Lett, 2012) one finds Activity and ΔTm data, which are given here for 1 compound.

Type in all cases: nucleic-acid assay
The test system of experiment [1] is Nucleic Acid. The experiment can be described thus: Binding affinity to 3'-r(CUUCCAGUUACAUAGAGA)-5' RNA assessed as change in melting temperature by spectrophotometry.
Experiment [2] concerns Nucleic Acid. Briefly: Binding affinity to 3'-r(CUUCCAGUUGCAUAGAGA)-5' RNA assessed as change in melting temperature by spectrophotometry.
Experiment [3] has as its system Nucleic Acid. Briefly: Binding affinity to 3'-r(CUUCCAGUUCCAUAGAGA)-5' RNA assessed as change in melting temperature by spectrophotometry.
Experiment [4] deals with Nucleic Acid. Briefly: Binding affinity to 3'-r(CUUCCAGUUUCAUAGAGA)-5' RNA assessed as change in melting temperature by spectrophotometry.
The subject of experiment [5] is Nucleic Acid. The experiment can be described thus: Binding affinity to 3'-r(CUUCCAGUUACAUAGAGA)-5' RNA assessed as fluorescence quenching by spectrophotometry.
Experiment [6] has as its system Nucleic Acid. Briefly: Binding affinity to 3'-r(CUUCCAGUUGCAUAGAGA)-5' RNA assessed as fluorescence quenching by spectrophotometry.
Experiment [7] relates to Nucleic Acid. The experiment can be described thus: Binding affinity to 3'-r(CUUCCAGUUCCAUAGAGA)-5' RNA assessed as fluorescence quenching by spectrophotometry.
Experiment [8] relates to Nucleic Acid. The experiment can be described thus: Binding affinity to 3'-r(CUUCCAGUUUCAUAGAGA)-5' RNA assessed as fluorescence quenching by spectrophotometry.
Experiment [9] concerns Nucleic Acid. Briefly: Binding affinity to 3'-r(CUUCCAGUUACAUAGAGA)-5' RNA assessed as fluorescence quenching measured post UV-irradiation by visual analysis. The method in brief: (§1)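 Solutions of the N-containing probe/RNA target duplex in Tm buffer were irradiated with a handheld UV lamp at 254, 302 or 365 nm. The emitted colour was judged by eye from photographs.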
Experiment [10] deals with Nucleic Acid. Briefly: Binding affinity to 3'-r(CUUCCAGUUUCAUAGAGA)-5' RNA assessed as fluorescence quenching measured post UV-irradiation by visual analysis. Put shortly:
as §1

The structures appear in SMILES notation. The source made the active and inactive calls. The rule behind the calls is not given here.

What is called ΔTm is the shift of the melting midpoint relative to a reference. As to `Cc1cn([C@H]2C[C@H](OP(=O)(O)OC[C@H]3O[C@@H](n4ccc(N)nc4=O)C[C@@H]3OP(=O)(O)OC[C@H]3O[C@@H](n4cnc5c(N)ncnc54)C[C@@H]3OP(=O)(O)OC[C@H]3O[C@@H](n4cnc5c(N)ncnc54)C[C@@H]3OP(=O)(O)OC[C@H]3O[C@@H](n4cc(C)c(=O)[nH]c4=O)C[C@@H]3OP(=O)(O)OC[C@H](Cn3cnc4cc5c(N)nc(N)nc5nc43)OP(=O)(O)OC[C@H]3O[C@@H](n4cnc5c(=O)[nH]c(N)nc54)C[C@@H]3OP(=O)(O)CC[C@H]3O[C@@H](n4cc(C)c(=O)[nH]c4=O)C[C@@H]3OP(=O)(O)OC[C@H]3O[C@@H](n4cnc5c(N)ncnc54)C[C@@H]3OP(=O)(O)OC[C@H]3O[C@@H](n4cc(C)c(=O)[nH]c4=O)C[C@@H]3OP(=O)(O)OC[C@H]3O[C@@H](n4ccc(N)nc4=O)C[C@@H]3OP(=O)(O)OC[C@H]3O[C@@H](n4cc(C)c(=O)[nH]c4=O)C[C@@H]3OP(=O)(O)OC[C@H]3O[C@@H](n4ccc(N)nc4=O)C[C@@H]3OP(=O)(O)OC[C@H]3O[C@@H](n4cc(C)c(=O)[nH]c4=O)C[C@@H]3O)[C@@H](COP(=O)(O)O[C@H]3C[C@H](n4cnc5c(=O)[nH]c(N)nc54)O[C@@H]3COP(=O)(O)O[C@H]3C[C@H](n4cnc5c(=O)[nH]c(N)nc54)O[C@@H]3COP(=O)(O)O[C@H]3C[C@H](n4cnc5c(N)ncnc54)O[C@@H]3COP(=O)(O)O[C@H]3C[C@H](n4cnc5c(N)ncnc54)O[C@@H]3COP(=O)(O)O[C@H]3C[C@H](n4cnc5c(=O)[nH]c(N)nc54)O[C@@H]3CO)O2)c(=O)nc1N`, the outcome in the experiment on Nucleic Acid [1], in the experiment with Nucleic Acid [5] and with Nucleic Acid [9] was inactive. In addition, the figures for the shift in melting temperature (ΔTm) in the experiment with Nucleic Acid [2], in the experiment on Nucleic Acid [3] and with Nucleic Acid [4] were -0.9 °C, -0.8 °C and 1 °C, respectively. The result in the experiment with Nucleic Acid [6], in the experiment on Nucleic Acid [7], in the experiment with Nucleic Acid [8] and in the experiment on Nucleic Acid [10] was Active.
